Measurements: ChEMBL document CHEMBL3785055, “Arginine-linked neomycin B dimers: synthesis, rRNA binding, and resistance enzyme activity” (Medchemcomm, 2016)
≈ marks a conversion by molar mass, not a printed value. Calls of active or inactive are those of the source. The rule behind the calls is not given here.

How the values were obtained:
[1] = Activity at APH(3')-1a (unknown origin) at 100 uM in presence of […] by […] relative to NEO
Bacillus cereus = test: Antibacterial activity against Bacillus cereus ATCC 11778 after 16 to 20 hrs by MTT assay; assay type: functional
How it was run: (§1)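 Strains grown in LB 24 h at 37 °C, 250 rpm; overnight culture diluted 1:1000, grown 4 h, diluted 1:1000 again and added to microplates. Incubation 16–20 h at 37 °C; growth read visually and with MTT (1 mg/mL).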

[2] = Displacement of F-NEO from human rRNA A-site by fluorescence assay
[3] = Activity at Eis (unknown origin) at 100 uM in presence of AcCoA by Ellmans method relative to NEO
How it was run: (§2)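 Acetylation followed by Ellman's method at 412 nm, 2 mM DTNB, 100 μM compound, 25 °C, triplicate, rates normalized to NEO. AcCoA 500 μM for Eis, 150 μM for AAC(3)-IV; enzyme 0.5 μM for Eis, 0.125 μM for AAC(3)-IV; 50 mM buffer.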

[4] = Selectivity factor, ratio of IC50 for human rRNA A-site to IC50 for Escherichia coli rRNA A-site
How it was run: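 Ratio from F-NEO displacement titrations, 0.002–2.0 μM compound against 0.1 μM F-NEO:A-site complex (485/535 nm). Measured IC50 stands in for the unmeasurable competition constants in Kd(human)/Kd(E. coli) = 5.75 × K(E. coli)/K(human). Buffer 10 mM HEPES, 50 mM NaCl, 0.4 mM EDTA, pH 7.0.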

Escherichia coli [5] = test: Activity at Escherichia coli AAC(3)-4 at 100 uM in presence of AcCoA by Ellmans method relative to NEO; how it was run: as §2
Staphylococcus aureus [6] = test: Antibacterial activity against Staphylococcus aureus ATCC 25923 after 16 to 20 hrs by MTT assay; assay type: functional; how it was run: as §1
[7] = Displacement of F-NEO from Escherichia coli rRNA A-site by fluorescence assay
[8] = system: Mycobacterium tuberculosis; test: Activity at Mycobacterium tuberculosis AAC(2')-1c at 100 uM in presence of AcCoA by Ellmans method relative to NEO
How it was run: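 N-acetylation by AAC(2')-Ic (0.125 μM enzyme) of 100 μM compound with 150 μM AcCoA and 2 mM DTNB in 100 mM buffer, 25 °C. Thiol release followed at 412 nm (ε = 14,150 M⁻¹cm⁻¹). Rates normalized to neomycin B, triplicate.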

Staphylococcus aureus [9] = test: Activity at Staphylococcus aureus APH(2'')-1a at 100 uM in presence of […] by […] relative to NEO
[10] = system: Staphylococcus epidermidis; test: Antibacterial activity against Staphylococcus epidermidis ATCC 12228 after 16 to 20 hrs by MTT assay; assay type: functional; how it was run: as §1
Staphylococcus aureus [11] = test: Activity at Staphylococcus aureus AAC(6')-1e/APH(2'')-1a in presence of AcCoA by Ellmans method relative to NEO
Homo sapiens = species on record: Homo sapiens; test: Displacement of F-NEO from human rRNA A-site at 0.1 uM by fluorescence assay
How it was run: (§3)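 Single-point competitive screen: compound at 0.1 μM added to 0.1 μM F-NEO:A-site RNA complex. Displacement read as emission increase over complex alone (ΔF), expressed as % of fluorescence of 0.1 μM F-NEO. Buffer 10 mM HEPES, 50 mM NaCl, 0.4 mM EDTA, pH 7.0; at least duplicates.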

Escherichia coli [12] = test: Displacement of F-NEO from Escherichia coli rRNA A-site at 0.1 uM by fluorescence assay; how it was run: as §3

Row | SMILES | Activity [1] | MIC (Bacillus cereus) [µM] | IC50 [2] [µM] | Activity [3] | Ratio IC50 [4] | Activity (Escherichia coli [5]) | MIC (Staphylococcus aureus [6]) [µM] | IC50 [7] [µM] | Activity [8] | Activity (Staphylococcus aureus [9]) | MIC [10] [µM] | Activity (Staphylococcus aureus [11]) | Activity (Homo sapiens) | Activity (Escherichia coli [12])
1 | N=C(N)NCCC[C@@H](NC(=O)c1cc(-c2cn(C[C@@H]3O[C@H](O[C@@H]4[C@@H](O)[C@H](N)C[C@H](N)[C@H]4O[C@@H]4O[C@@H](CN)[C@H](O)[C@@H](O)[C@@H]4N)[C@@H](O)[C@H]3O[C@H]3O[C@@H](CN)[C@@H](O)[C@H](O)[C@H]3N)nn2)cc(-c2cn(C[C@H]3O[C@@H](O[C@@H]4[C@@H](O)[C@H](N)C[C@H](N)[C@H]4O[C@@H]4O[C@@H](CN)[C@H](O)[C@@H](O)[C@@H]4N)[C@H](O)[C@@H]3O[C@H]3O[C@@H](CN)[C@@H](O)[C@H](O)[C@H]3N)nn2)c1)C(N)=O (stereo in doubt) | inactive | 3 (≈ 4.81 µg/mL) | 71 | inactive | 7.4 | 30% | > 50 | 55 | inactive | inactive | > 50 | inactive | – | –
2 | N=C(N)NCCC[C@H](NC(=O)CCCCCNC(=O)c1cc(-c2cn(C[C@@H]3O[C@H](O[C@H]4[C@H](O)[C@@H](N)C[C@@H](N)[C@@H]4O[C@H]4O[C@H](CN)[C@@H](O)[C@H](O)[C@H]4N)[C@@H](O)[C@H]3O[C@H]3O[C@@H](CN)[C@@H](O)[C@H](O)[C@H]3N)nn2)cc(-c2cn(C[C@H]3O[C@@H](O[C@@H]4[C@@H](O)[C@H](N)C[C@H](N)[C@H]4O[C@@H]4O[C@@H](CN)[C@H](O)[C@@H](O)[C@@H]4N)[C@H](O)[C@@H]3O[C@@H]3O[C@H](CN)[C@H](O)[C@@H](O)[C@@H]3N)nn2)c1)C(N)=O (stereo in doubt) | inactive | 1.6 (≈ 2.75 µg/mL) | 68 | inactive | 7.2 | Active | > 50 | 54 | inactive | inactive | > 50 | inactive | – | –
3 | N=C(N)NCCC[C@H](N)C(=O)NCCCn1cc(-c2cccc(-c3cn(CCCNC(=O)[C@@H](N)CCCNC(=N)N)nn3)c2)nn1 | – | – | – | – | – | – | – | – | – | – | – | – | inactive | inactive
4 | N=C(N)NCCC[C@H](NC(=O)CNC(=O)c1cc(-c2cn(C[C@H]3O[C@@H](O[C@@H]4[C@@H](O)[C@H](N)C[C@H](N)[C@H]4O[C@H]4O[C@H](CN)[C@@H](O)[C@H](O)[C@H]4N)[C@H](O)[C@@H]3O[C@H]3O[C@@H](CN)[C@@H](O)[C@H](O)[C@H]3N)nn2)cc(-c2cn(C[C@H]3O[C@@H](O[C@H]4[C@H](O)[C@@H](N)C[C@@H](N)[C@@H]4O[C@@H]4O[C@@H](CN)[C@H](O)[C@@H](O)[C@@H]4N)[C@H](O)[C@@H]3O[C@H]3O[C@@H](CN)[C@@H](O)[C@H](O)[C@H]3N)nn2)c1)C(N)=O (stereo in doubt) | inactive | 1.6 (≈ 2.66 µg/mL) | 58 | inactive | 5.3 | Active | 50 (≈ 83.1 µg/mL) | 62 | inactive | inactive | > 50 | inactive | – | –
